Each block holds one compound with its values, some of them ahead of it.
Columns and labels:
[1] = molecular target: T1, Metabotropic glutamate receptor 4 (Homo sapiens, UniProt Q14833); experiment: Agonistic activity at Metabotropic glutamate receptor 4 expressed in mammalian cells by GTPgammaS binding assay; format: cell-based
Procedure, shortened: (§1)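 [35S]-GTPγS binding to membranes prepared from CHO cells expressing human mGlu4a. Stimulation is normalised to that given by 1 mM L-Glu. Points are mean ± SEM of three determinations from one experiment.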

[2] = molecular target: T2, Metabotropic glutamate receptor 2 (Homo sapiens, UniProt Q14416); experiment: Inhibitory concentration on Human Metabotropic glutamate receptor 2 expressed in recombinant mammalian cells by GTPgammaS binding assay; format: cell-based
Procedure, shortened: (§2)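 [35S]-GTPγS binding assay in a CHO cell line expressing human mGlu2.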

[3] = molecular target: T2, Metabotropic glutamate receptor 2; experiment: Agonistic activity on Human Metabotropic glutamate receptor 2 expressed in recombinant mammalian cells by GTPgammaS binding assay; format: cell-based; procedure, shortened: as §2
[4] = molecular target: T1, Metabotropic glutamate receptor 4; experiment: Agonistic activity on Human mGlu4a receptor expressed in recombinant mammalian cells by GTPgammaS binding assay; format: cell-based; procedure, shortened: as §1
[5] = molecular target: T1, Metabotropic glutamate receptor 4; experiment: Inhibition of forskolin-stimulated cAMP accumulation in CHO cells expressing hmGlu4a; No full inhibition; format: functional, cell-based
[6] = molecular target: T1, Metabotropic glutamate receptor 4; experiment: Inhibitory concentration on Human mGlu4 receptor expressed in recombinant mammalian cells by GTPgammaS binding assay; format: cell-based
[7] = molecular target: T1, Metabotropic glutamate receptor 4; experiment: Inhibition of forskolin-stimulated cAMP accumulation in CHO cells expressing hmGlu4a; format: functional, cell-based
[8] = molecular target: T2, Metabotropic glutamate receptor 2; experiment: Inhibitory concentration on Human mGlu2 receptor expressed in recombinant mammalian cells by GTPgammaS binding assay; format: cell-based; procedure, shortened: as §2
[9] = molecular target: T1, Metabotropic glutamate receptor 4; experiment: Agonistic activity on Human mGlu4a receptor expressed in recombinant mammalian cells by GTPgammaS binding assay; Partial agonist; format: cell-based; procedure, shortened: as §1
[10] = molecular target: T2, Metabotropic glutamate receptor 2; experiment: Agonistic activity on Human mGlu2 receptor expressed in recombinant mammalian cells by GTPgammaS binding assay; format: cell-based; procedure, shortened: as §2

T1 sequence (Q14833 whole entry): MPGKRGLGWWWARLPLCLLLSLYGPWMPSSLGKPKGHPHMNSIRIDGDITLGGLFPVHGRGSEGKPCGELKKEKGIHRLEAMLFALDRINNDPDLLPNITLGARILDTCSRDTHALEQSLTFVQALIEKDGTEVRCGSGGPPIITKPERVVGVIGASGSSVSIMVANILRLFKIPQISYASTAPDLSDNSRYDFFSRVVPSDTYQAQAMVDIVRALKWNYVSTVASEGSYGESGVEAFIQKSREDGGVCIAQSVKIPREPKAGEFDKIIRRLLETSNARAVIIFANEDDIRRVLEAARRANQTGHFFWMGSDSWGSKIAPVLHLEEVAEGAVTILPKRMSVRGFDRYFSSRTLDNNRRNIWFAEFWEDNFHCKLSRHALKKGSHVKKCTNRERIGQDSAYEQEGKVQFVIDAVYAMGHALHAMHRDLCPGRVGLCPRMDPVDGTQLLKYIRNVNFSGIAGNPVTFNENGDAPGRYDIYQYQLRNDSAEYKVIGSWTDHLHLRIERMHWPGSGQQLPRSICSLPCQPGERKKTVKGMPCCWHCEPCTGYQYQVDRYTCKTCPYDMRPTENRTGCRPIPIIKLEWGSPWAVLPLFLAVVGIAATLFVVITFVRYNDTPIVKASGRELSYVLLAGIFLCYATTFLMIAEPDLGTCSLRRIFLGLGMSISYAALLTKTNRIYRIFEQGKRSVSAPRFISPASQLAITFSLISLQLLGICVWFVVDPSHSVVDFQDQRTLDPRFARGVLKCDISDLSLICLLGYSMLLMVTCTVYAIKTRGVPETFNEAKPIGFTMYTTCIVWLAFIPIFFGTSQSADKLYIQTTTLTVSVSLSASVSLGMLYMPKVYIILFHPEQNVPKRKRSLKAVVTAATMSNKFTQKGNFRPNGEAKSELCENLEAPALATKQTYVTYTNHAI
T2 sequence (Q14416 whole entry): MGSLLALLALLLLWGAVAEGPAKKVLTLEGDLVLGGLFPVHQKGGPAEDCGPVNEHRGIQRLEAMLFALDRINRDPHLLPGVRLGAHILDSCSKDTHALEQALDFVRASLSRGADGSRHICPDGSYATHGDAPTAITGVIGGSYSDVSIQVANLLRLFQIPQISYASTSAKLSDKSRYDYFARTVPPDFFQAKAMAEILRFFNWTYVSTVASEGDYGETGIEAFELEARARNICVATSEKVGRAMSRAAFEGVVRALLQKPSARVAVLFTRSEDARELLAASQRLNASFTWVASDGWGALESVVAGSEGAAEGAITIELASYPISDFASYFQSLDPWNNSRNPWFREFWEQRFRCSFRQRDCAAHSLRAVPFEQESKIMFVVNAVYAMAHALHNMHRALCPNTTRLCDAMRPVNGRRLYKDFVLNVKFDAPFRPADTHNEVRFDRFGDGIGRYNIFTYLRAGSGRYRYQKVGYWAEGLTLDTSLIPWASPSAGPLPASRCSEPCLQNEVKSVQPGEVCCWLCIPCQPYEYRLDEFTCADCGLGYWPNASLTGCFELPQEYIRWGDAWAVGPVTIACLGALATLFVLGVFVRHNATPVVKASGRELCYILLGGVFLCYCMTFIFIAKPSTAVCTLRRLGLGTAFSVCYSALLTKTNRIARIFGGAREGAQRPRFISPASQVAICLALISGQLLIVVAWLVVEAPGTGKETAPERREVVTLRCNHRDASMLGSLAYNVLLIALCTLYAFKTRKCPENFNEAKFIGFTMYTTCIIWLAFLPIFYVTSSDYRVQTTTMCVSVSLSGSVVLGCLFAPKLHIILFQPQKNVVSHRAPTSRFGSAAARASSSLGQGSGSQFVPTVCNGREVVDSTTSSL

- EC50 [1]: 7 µM
SMILES: N[C@@]1(C(=O)O)C[C@H](C(=O)O)[C@H](C(=O)O)C1

- EC50 [1]: 1 µM
SMILES: N[C@@H](COP(=O)(O)O)C(=O)O [DEXFOSFOSERINE]

SMILES: NC1(C(=O)O)CC=C(P(=O)(O)O)C1 (stereo unspecified)
- IC50 [2]: > 300 µM
- EC50 [3]: > 300 µM
- EC50 [4]: 17 µM
- EC50 [5]: ~30 µM
- IC50 [6]: > 100 µM
- IC50 [7]: > 100 µM

SMILES: N[C@@H](CCP(=O)(O)O)C(=O)O
- EC50 [1]: 0.5 µM

- EC50 [1]: 9 µM
SMILES: NC1(C(=O)O)C[C@@H](C(=O)O)[C@H](C(=O)O)C1

SMILES: N[C@]1(C(=O)O)C[C@@H]1CP(=O)(O)O
- EC50 [1]: 0.58 µM

SMILES: N[C@@]1(C(=O)O)CCC(P(=O)(O)O)C1 (single isomer, unassigned)
- EC50 [1]: 27 µM

SMILES: N[C@@]1(C(=O)O)CC[C@H](P(=O)(O)O)C1
- EC50 [1]: 86 µM

- EC50 [1]: 4.7 µM
SMILES: NC(C(=O)O)c1ccc(P(=O)(O)O)cc1 (stereo unspecified)

SMILES: N[C@]1(C(=O)O)C[C@H]1CP(=O)(O)O
- EC50 [1]: 7.9 µM

SMILES: NC1(C(=O)O)C=C(P(=O)(O)O)CC1 (stereo unspecified)
- IC50 [8]: > 200 µM
- EC50 [9]: > 30 µM
- EC50 [10]: > 300 µM
- IC50 [6]: > 100 µM
- EC50 [7]: > 30 µM
- IC50 [7]: > 100 µM

Reference: ChEMBL document CHEMBL1133213, “Synthesis, molecular modeling and preliminary biological evaluation of 1-amino-3-phosphono-3-cyclopentene-1-carboxylic acid and 1-amino-3-phosphono-2-cyclopentene-1-carboxylic acid, two novel agonists of metabotropic glutamate receptors of group III” (Bioorg Med Chem Lett, 2000)
